Experimental data reported in ChEMBL document CHEMBL3351997, “Synthesis of novel tylophorine derivatives and evaluation of their anti-inflammatory activity” (ACS Med Chem Lett, 2014).

Columns and labels:
[1] = Antiinflammatory activity against BALB/c mouse splenocytes assessed as inhibition of LPS-induced TNFalpha production after 4 hrs by ELISA; assay type: functional, cell-based; conditions: Splenocyte
Outline: (§1)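 Splenocytes from BALB/c mice were cultured with LPS (100 ng/mL) plus compound for 4 h or 24 h. TNF-α in the supernatants was measured by ELISA. Values are mean ± SD of at least three independent experiments, each run in duplicate.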

[2] = tested on: RAW264.7; experiment: Antiinflammatory activity against mouse RAW264.7 cells assessed as inhibition of LPS-induced TNFalpha production after 6 hrs by ELISA; assay type: functional, cell-based; conditions: RAW264.7, 6 h
[3] = tested on: T-cell; experiment: Induction of Foxp3 expression in B6 Foxp3-GFP mouse CD4-positive T cells assessed as increase in iTregs at 100 nM after 3 days by flow cytometry; assay type: functional
Outline: (§2)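 Naive CD4+ T cells were sorted from B6 Foxp3-GFP reporter mice and cultured with compound plus TGF-β (5 ng/mL) for 3 days. Harvested cells were read by flow cytometry as the percentage of GFP+ (Foxp3+) iTregs. Values are mean ± SD of at least three independent experiments, each run in duplicate.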

[4] = tested on: RAW264.7; experiment: Cytotoxicity against mouse RAW264.7 cells after 48 hrs by MTT assay; assay type: cell-based; conditions: RAW264.7, 48 h
Outline: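 Raw 264.7 murine macrophages were cultured with a range of compound concentrations for 48 h, with vehicle-treated cells as control. The 50% cytotoxic concentration (CC50) was determined, with values representative of three experiments.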

[5] = Antiinflammatory activity against BALB/c mouse splenocytes assessed as inhibition of LPS-induced TNFalpha production after 24 hrs by ELISA; assay type: functional, cell-based; conditions: Splenocyte; outline: as §1
[6] = tested on: T-cell; experiment: Inhibition of Foxp3 expression in B6 Foxp3-GFP mouse CD4-positive T cells assessed as iTregs at 100 nM after 3 days by flow cytometry; assay type: functional; conditions: for inhibition at 0.1 µM: Mus musculus, T-cell, 72 h; outline: as §2
[7] = tested on: T-cell; experiment: Induction of Foxp3 expression in B6 Foxp3-GFP mouse CD4-positive T cells assessed as increase in iTregs at 1 uM after 3 days by flow cytometry; assay type: functional; outline: as §2
[8] = tested on: T-cell; experiment: Induction of Foxp3 expression in B6 Foxp3-GFP mouse CD4-positive T cells at 10 nM after 3 days by flow cytometry in presence of 5 ng/ml TGF-beta (reference value: 37.15 %); assay type: functional; outline: as §2
[9] = tested on: T-cell; experiment: Induction of Foxp3 expression in B6 Foxp3-GFP mouse CD4-positive T cells at 1 nM after 3 days by flow cytometry in presence of 5 ng/ml TGF-beta (reference value: 37.15 %); assay type: functional; outline: as §2
[10] = tested on: T-cell; experiment: Induction of Foxp3 expression in B6 Foxp3-GFP mouse CD4-positive T cells at 1 uM after 3 days by flow cytometry in presence of 5 ng/ml TGF-beta (reference value: 37.15 %); assay type: functional; outline: as §2
[11] = tested on: T-cell; experiment: Induction of Foxp3 expression in B6 Foxp3-GFP mouse CD4-positive T cells at 1 nM after 3 days by flow cytometry in presence of 5 ng/ml TGF-beta; assay type: functional; outline: as §2
[12] = tested on: T-cell; experiment: Induction of Foxp3 expression in B6 Foxp3-GFP mouse CD4-positive T cells at 100 nM after 3 days by flow cytometry in presence of 5 ng/ml TGF-beta (reference value: 37.15 %); assay type: functional; outline: as §2
[13] = tested on: RAW264.7; experiment: Cytotoxicity against mouse RAW264.7 cells assessed as cell death at 1 uM after 48 hrs by MTT assay; assay type: cell-based; conditions: raw264.7, 48 h
[14] = Solubility of the compound in DMSO; assay type: physicochemical
[15] = Solubility of the compound in water; assay type: physicochemical; conditions: buffer

Compound | IC50 [1] [µM] | IC50 [2] [µM] | IC50 [4] [µM] | IC50 [5] [µM] | Activity [7] [%] | other results
COc1cc2c3c(c4cc(OC)c(OC)cc4c2cc1OC)[C@@H](O)[C@H]1CCCN1C3 | 0.133 | 0.238 | 0.242 | 0.783 | – | Activity [3]: 12%
COc1cc2c3c(c4cc(OC)c(OC)cc4c2cc1OC)[C@H](O)[C@H]1CCCN1C3 | 0.61 | 0.817 | 1.16 | 0.965 | – | Activity [3]: 5%
CC1(C)C2CC[C@]1(S(=O)(=O)O)C(=O)C2.COc1cc2c3c(c4cc(OC)c(OC)cc4c2cc1OC)CN1CCCC1C3 (centres undefined) | 0.03 | 0.027 | 0.033 | 0.338 | – | inhibition at 0.1 µM [6]: 2%
COc1cc(/C=C/C(=O)O)ccc1O.COc1cc2c3c(c4cc(OC)c(OC)cc4c2cc1OC)CN1CCCC1C3 (centres undefined) | 0.213 | 0.135 | 0.093 | 0.329 | – | Activity [3]: 0.8%
COc1cc2c3c(c4cc(OC)c(OC)cc4c2cc1OC)CN1CCCC1C3.O=C(O)c1cc(S(=O)(=O)O)ccc1O (centres undefined) | 0.21 | 0.283 | 0.16 | 0.16 | – | Activity [3]: 29%
COc1cc2cc(CN3CCC[C@H]3CO)c3cc(OC)c(OC)cc3c2cc1OC | 265 | 307 | 422 | 304 | 0.2 | –
COC(=O)[C@@H]1CCCN1C(=O)c1cc2cc(OC)c(OC)cc2c2cc(OC)c(OC)cc12 | 211 | 217 | 320 | 363 | 5 | –
COc1cc2cc(CN3CCCCC3C(=O)O)c3cc(OC)c(OC)cc3c2cc1OC (centres undefined) | 292 | 354 | 357 | 389 | 0.7 | –
COC(=O)C1CCCCN1C(=O)c1cc2cc(OC)c(OC)cc2c2cc(OC)c(OC)cc12 (centres undefined) | 301 | 227 | 116 | 329 | 7 | –
COc1cc2cc(CN3CCC[C@H]3C(=O)O)c3cc(OC)c(OC)cc3c2cc1OC | 234 | 200 | 418 | 231 | 2 | –
COC(=O)[C@@H]1CCCN1Cc1cc2cc(OC)c(OC)cc2c2cc(OC)c(OC)cc12 | 153 | 216 | 469 | 275 | 19 | –
COc1cc2cc(CN3CCCCC3CO)c3cc(OC)c(OC)cc3c2cc1OC (centres undefined) | 38 | 41 | 513 | 92 | 41 | Activity [8]: 41.25%; Activity [9]: 40.42%; Activity [10]: 73.94%; Activity [11]: 100%; Activity [12]: 51.92%
COc1cc2cc(CN3CCC(O)CC3)c3cc(OC)c(OC)cc3c2cc1OC | 265 | 231 | 132 | 273 | 5 | –
COC(=O)CCCCCNC(=O)c1cc2cc(OC)c(OC)cc2c2cc(OC)c(OC)cc12 | 156 | 241 | 423 | 257 | 16 | –
COc1cc2cc(C(=O)NCCCCCCO)c3cc(OC)c(OC)cc3c2cc1OC | 251 | 236 | 305 | 317 | 7 | –
COC(=O)CCCCCNCc1cc2cc(OC)c(OC)cc2c2cc(OC)c(OC)cc12 | 115 | 227 | 515 | 213 | 47 | –
COc1cc2c3c(c4cc(OC)c(OC)cc4c2cc1OC)[C@H](O)[C@@H]1CCCN1C3 | 0.02 | 0.036 | 0.053 | 0.097 | – | Activity [13]: Toxic; Activity [3]: 39%; Activity [12]: 40%; solubility [14]: soluble
COc1cc2c3c(c4cc(OC)c(OC)cc4c2cc1OC)[C@@H](O)[C@@H]1CCCN1C3 | 0.37 | 0.35 | 1.06 | 1.29 | – | Activity [3]: 29%
COc1cc2c3c(c4cc(OC)c(OC)cc4c2cc1OC)CN1CCCC1C3 (racemic) [(+/-)-TYLOPHORINE] | – | – | – | – | – | inhibition (INH) [6]: 34%
COc1cc2c3c(c4cc(OC)c(OC)cc4c2cc1OC)CN1CCC[C@H]1C3 [(S)-TYLOPHORINE] | – | – | – | – | – | inhibition at 0.1 µM [6]: 44%
COc1cc2c3c(c4cc(OC)c(OC)cc4c2cc1OC)CN1CCCC1C3.O=C(O)CC(O)C(=O)O (centres undefined) [TYLOPHORINE 2-HYDROXYSUCCINIC ACID SALT] | – | – | – | – | – | solubility [15]: soluble
COc1cc2c3c(c4cc(OC)c(OC)cc4c2cc1OC)CN1CCCC1C3.O=C(O)c1ccccc1 (centres undefined) [TYLOPHORINE BENZOIC ACID SALT] | – | – | – | – | – | inhibition (INH) [6]: 1%
COc1cc2c3c(c4cc(OC)c(OC)cc4c2cc1OC)CN1CCCC1C3.I (centres undefined) [TYLOPHORINE HYDROIODIDE] | – | – | – | – | – | inhibition (INH) [6]: 12%
COc1cc2c3c(c4cc(OC)c(OC)cc4c2cc1OC)CN1CCCC1C3.Nc1ccc(S(=O)(=O)O)cc1 (centres undefined) [TYLOPHORINE P-AMINOBENZENESULFONIC ACID SALT] | 0.215 | 0.248 | 0.175 | 0.193 | – | inhibition at 0.1 µM [6]: 3%
COc1cc2c3c(c4cc(OC)c(OC)cc4c2cc1OC)CN1CCCC1C3.O=C(O)c1ccc(O)cc1 (centres undefined) [TYLOPHORINE P-HYDROXYBENZOIC ACID SALT] | 0.76 | 0.511 | 0.651 | 0.972 | – | inhibition at 0.1 µM [6]: 5%
COc1cc2c3c(c4cc(OC)c(OC)cc4c2cc1OC)CN1CCCC1C3.O=C(O)c1ccccc1O (centres undefined) [TYLOPHORINE SALICYLIC ACID SALT] | – | – | – | – | – | inhibition (INH) [6]: 4%
